Assay results: ChEMBL document CHEMBL1126857, “14 beta-[(p-nitrocinnamoyl)amino]morphinones, 14 beta-[(p-nitrocinnamoyl)amino]-7,8-dihydromorphinones, and their codeinone analogues: synthesis and receptor activity” (J Med Chem, 1993)
pIC50, pKd: −log10 of the molar value.

Legend:
Mu-type opioid receptor = Mu-type opioid receptor (Bos taurus, UniProt P79350); assay: Binding affinity against mu opioid receptor from calf frontal cortex.
Outline: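 Calf frontal cortex membranes (10 mg wet weight), prewashed and preincubated 15 min at 37 °C, in 50 mM Tris-HCl pH 7.5 with 10 mM MgSO4 and 0.5 mM EDTA. Competition against 0.8 nM [3H]DAMGO at eight ligand concentrations, 30 min at 37 °C, in triplicate. Nonspecific binding with 1 μM naloxone. Filtration, then scintillation counting; IC50 taken.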

[1] = Tested for its binding effect on [3H]- DAMGO in bovine striatal membrane at 20 nM; assay type: functional, cell membranes, Bos taurus, Striatum
Outline: (§1)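 Bovine striatal membranes (10 mg protein) pretreated 60 min at 25 °C with or without 20 nM ligand in 50 mM Tris-HCl pH 7.5, then washed by centrifugation five times. [3H]DAMGO saturation, 0.05–6.4 nM, 60 min at 25 °C, then filtration. Nonspecific binding with 10 μM naloxone; Bradford protein. Kd/Bmax by nonlinear regression; triplicate, three experiments.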

[2] = Bmax value expressed in (f mol bound)/mg of protein; outline: as §1

Mu-type opioid receptor, sequence (P79350 whole entry): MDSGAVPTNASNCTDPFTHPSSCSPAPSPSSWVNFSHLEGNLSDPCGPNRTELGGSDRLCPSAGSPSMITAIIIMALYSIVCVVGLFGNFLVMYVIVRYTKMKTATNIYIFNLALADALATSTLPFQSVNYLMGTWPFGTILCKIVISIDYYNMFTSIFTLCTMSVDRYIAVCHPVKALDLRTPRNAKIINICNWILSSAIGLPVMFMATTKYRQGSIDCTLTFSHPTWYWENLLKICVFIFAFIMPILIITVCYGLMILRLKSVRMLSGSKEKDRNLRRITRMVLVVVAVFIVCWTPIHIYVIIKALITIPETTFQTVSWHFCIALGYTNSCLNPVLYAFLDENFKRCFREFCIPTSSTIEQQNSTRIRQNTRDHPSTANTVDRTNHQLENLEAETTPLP

## COc1ccc2c3c1O[C@@]1(C)C(=O)C=C[C@@]4(NC(=O)/C=C/c5ccc([N+](=O)[O-])cc5)C(C2)N(C)CCC314 (some centres not stated)
Mu-type opioid receptor
  pIC50: 7.44

## CN1CCC23c4c5ccc(O)c4O[C@@]2(C)C(=O)C=C[C@@]3(NC(=O)/C=C/c2ccc([N+](=O)[O-])cc2)C1C5 (some centres not stated)
Mu-type opioid receptor
  pIC50: 9.10

## COc1ccc2c3c1O[C@@]1(C)C(=O)CC[C@@]4(NC(=O)/C=C/c5ccc([N+](=O)[O-])cc5)C(C2)N(C)CCC314 (some centres not stated)
Mu-type opioid receptor
  pIC50: 6.98

## COc1ccc2c3c1O[C@H]1C(=O)C=C[C@@]4(NC(=O)/C=C/c5ccc([N+](=O)[O-])cc5)C(C2)N(C)CCC314 (some centres not stated)
Mu-type opioid receptor
  pIC50: 9.00

## COc1ccc2c3c1O[C@@]1(C)C(=O)C=C[C@@]4(NC(=O)/C=C/c5ccc([N+](=O)[O-])cc5)C(C2)N(CC2CC2)CCC314 (some centres not stated)
Mu-type opioid receptor
  pIC50: 7.43

## COc1ccc2c3c1O[C@H]1C(=O)C=C[C@@]4(NC(=O)/C=C/c5ccc([N+](=O)[O-])cc5)C(C2)N(CC2CC2)CCC314 (some centres not stated)
Mu-type opioid receptor
  pIC50: 8.84

## C[C@@]12Oc3c(O)ccc4c3C13CCN(CC1CC1)C(C4)[C@]3(NC(=O)CCc1ccc([N+](=O)[O-])cc1)CCC2=O (some centres not stated)
Mu-type opioid receptor
  pIC50: 7.62

## O=C(/C=C/c1ccc([N+](=O)[O-])cc1)N[C@@]12C=CC(=O)[C@@H]3Oc4c(O)ccc5c4C31CCN(CC1CC1)C2C5 (some centres not stated)
Mu-type opioid receptor
  pIC50: 8.11

## COc1ccc2c3c1O[C@H]1C(=O)CC[C@@]4(NC(=O)/C=C/c5ccc([N+](=O)[O-])cc5)C(C2)N(C)CCC314 (some centres not stated)
Mu-type opioid receptor
  pIC50: 9.36

## C[C@@]12Oc3c(O)ccc4c3C13CCN(CC1CC1)C(C4)[C@]3(NC(=O)/C=C/c1ccc([N+](=O)[O-])cc1)C=CC2=O (some centres not stated)
Mu-type opioid receptor
  pIC50: 8.73

## COc1ccc2c3c1O[C@@]1(C)C(=O)CC[C@@]4(NC(=O)/C=C/c5ccc([N+](=O)[O-])cc5)C(C2)N(CC2CC2)CCC314 (some centres not stated)
Mu-type opioid receptor
  pIC50: 7.49

## C[C@@]12Oc3c(O)ccc4c3C13CCN(CC1CC1)C(C4)[C@]3(NC(=O)/C=C/c1ccc([N+](=O)[O-])cc1)CCC2=O (some centres not stated)
[1]
  pKd: 9.09
[2]
  Bmax (fM bound (mg of protein)-1): 100
Mu-type opioid receptor
  pIC50: 9.28

## CN1CC[C@]23c4c5ccc(O)c4O[C@H]2C(=O)CC[C@@]3(NC(=O)/C=C/c2ccc([N+](=O)[O-])cc2)[C@H]1C5
Mu-type opioid receptor
  pIC50: 9.55

## O=C(/C=C/c1ccc([N+](=O)[O-])cc1)N[C@@]12CCC(=O)[C@@H]3Oc4c(O)ccc5c4[C@@]31CCN(CC1CC1)[C@@H]2C5
Mu-type opioid receptor
  pIC50: 9.06

## CN1CCC23c4c5ccc(O)c4O[C@H]2C(=O)C=C[C@@]3(NC(=O)/C=C/c2ccc([N+](=O)[O-])cc2)C1C5 (some centres not stated)
Mu-type opioid receptor
  pIC50: 8.84
